# Most compounds without a hit are left out; they make up all but 0.72% or so of the library.
# mIAP block: mouse IAP inhibition; purified mouse IAP, CDP-Star luminescence, 30 min; inhibition, % at 10 µM; AID 2806; 330,000 compounds, 0.2% hits;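 active = inhibition of at least 40% at 10 µM in the primary screen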;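 note: plate controls were DMSO with enzyme for no effect and no enzyme wells for full effect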
# hIAP inh: human IAP inhibition. purified IAP, CDP-Star luminescence, 30 min. inhibition, % at 10 µM. 330,000 compounds, 0.12% hits;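 active = inhibition reaching a set limit with compound at 10 µM in the primary screen, cut at about 35% in these data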;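 note: plate controls were DMSO wells with enzyme for no effect and no-enzyme buffer wells for full effect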
# Target sequence (P09923 whole entry, looked up): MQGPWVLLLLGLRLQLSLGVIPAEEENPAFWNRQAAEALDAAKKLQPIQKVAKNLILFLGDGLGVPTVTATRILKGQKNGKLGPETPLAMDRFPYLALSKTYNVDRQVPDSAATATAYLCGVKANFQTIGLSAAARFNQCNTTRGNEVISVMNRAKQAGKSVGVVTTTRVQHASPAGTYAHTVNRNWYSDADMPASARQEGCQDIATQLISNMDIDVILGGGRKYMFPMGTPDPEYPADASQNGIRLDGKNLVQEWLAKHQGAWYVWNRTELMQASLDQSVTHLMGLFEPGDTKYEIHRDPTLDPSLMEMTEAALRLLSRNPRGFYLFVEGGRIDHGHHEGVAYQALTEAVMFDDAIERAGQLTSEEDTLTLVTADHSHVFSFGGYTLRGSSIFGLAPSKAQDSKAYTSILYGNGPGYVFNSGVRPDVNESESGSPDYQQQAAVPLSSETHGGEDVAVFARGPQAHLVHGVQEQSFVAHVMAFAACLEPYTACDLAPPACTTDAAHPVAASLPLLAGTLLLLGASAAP
# bIAP activator: intestinal alkaline phosphatase (bovine) activation; purified bovine IAP, CDP-star luminescence, 30 min; stronger effect = higher value; fold of DMSO-control signal, blank-subtracted; activation factor at 20 µM; 200,000 compounds, 0.17% hits;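 active = activation factor of 2 or more at 20 µM, a signal rise over negative controls twice the positive control's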
# hIAP act: increases human intestinal alkaline phosphatase activity; activation factor at 10 µM; purified human IAP, CDP-Star luminescence, 30 min; stronger effect = higher value; 1 = vehicle-only enzyme, 0 = enzyme-free background; 330,000 compounds, 0.16% hits; P09923;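 active = activation factor of the enzyme at least 2-fold when tested at 20 µM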
# mIAP activ: increases mouse intestinal alkaline phosphatase activity; muIAP, CDP-Star luminescence, 30 min; stronger effect = higher value; 1 = vehicle-only enzyme signal, 0 = enzyme-free wells; activation factor at 10 µM; 330,000 compounds, 0.24% hits; AID 2805;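 active = activation factor of at least 2 at 20 µM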
#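 System: mouse IAP enzyme. Reagent: CDP-Star chemiluminescent phosphatase substrate. Benchmarks: DMSO wells, no-enzyme wells. Times: 30 min enzyme-substrate-compound incubation at room temperature. Detection: luminescence from enzymatic CDP-Star hydrolysis. Doses: test compounds delivered from DMSO solution.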
# bIAP inh: blocks bovine intestinal alkaline phosphatase activity. inhibition, % at 20 µM. AID 1019. 190,000 tested, under 10 active. purified bovine IAP, CDP-star luminescence, 30 min;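 active = over 50% inhibition of intestinal alkaline phosphatase at 20 µM in the single-dose screen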
#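 test system = bovine IAP enzyme | medium = DEA buffer 100 mM, pH 9.8, with MgCl2 1.0 mM, ZnCl2 0.02 mM | detection = luminescence | dosing = single compound dose of 20 µM, 2% DMSO final | incubation = 30 min reaction at room temperature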
# hIAP act confirm: human IAP activation confirmation; shares compounds with hIAP act; purified IAP, CDP-Star luminescence, 30 min; stronger effect = lower value; activation (%Activity, negative = activation), % at 8.3 µM; 880 compounds, 10% hits; AID 434926;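 active = at least twofold enzyme activation in any of six single-dose repeats, which the averaged readout prints as negative percent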
# Numbers without * were called inactive; x = no result shown.
SMILES,mIAP block,hIAP inh,bIAP activator,hIAP act,mIAP activ,bIAP inh,hIAP act confirm
O=C(NCc1ccc2c(c1)OCO2)Nc1cccc(Cl)c1,-92,-10,x,1.1,1.9,x,x
C#Cc1ccc([C@@H]2C=C(C(=O)OCC=C)O[C@H](OCc3ccc(CO)cc3)C2)cc1,3,3,1,0.97,0.97,-2,x
COc1cccc(C2c3c(-c4cc(Cl)c(C)cc4O)n[nH]c3C(=O)N2Cc2cccnc2)c1 (stereo unspecified),-16,-137,1.2,2.4*,1.2,-15,-18
COc1cc(OC)c(OC)cc1/C=N/NC(=O)c1cc(-c2cccn2C)n[nH]1,3,4,1.2,0.96,0.97,-22,x
CSCCC(NS(=O)(=O)/C=C/c1ccccc1)C(=O)NCCc1ccc(S(N)(=O)=O)cc1 (stereo unspecified),2,-9,x,1.1,0.98,x,x
O=C(O)C1OC(Oc2c(-c3ccc(O)c(O)c3)oc3cc(O)cc(O)c3c2=O)C(O)C(O)C1O (stereo unspecified),40,71*,1,0.29,0.6,4,32
O=C(COc1ccc(Cl)cc1)N1CCN(C(=O)c2ccccc2F)CC1,-7,13,x,0.87,1.1,x,x
CC(C)N(C(=O)CSc1nnc(CSc2ncccn2)n1C)C(C)C,4,2,1,0.98,0.96,2,x
CCOC(=O)C1CCCN(C(=S)NC(=O)/C=C/c2ccc(F)cc2)C1 (stereo unspecified),0,39*,x,0.61,1,x,2
CCCCCN1CC(O)=C(c2nc3ccccc3[nH]2)C1=N,-30,-111,1.1,2.1*,1.3,-13,-45
COC(=O)c1cc(C#N)c(Oc2ccccc2OC)nc1C,5,36*,1,0.64,0.95,4,20
COC(=O)c1ccc(NC(=S)NC2CC2)cc1,-6,9,1,0.91,1.1,-2,x
O=C(Nc1nc(-c2ccccc2)cs1)Nc1ccc(F)cc1F,-45,-14,0.9,1.1,1.4,6,x
CC(NS(=O)(=O)c1ccc(Br)cc1)C(=O)Nc1nc2ccccc2[nH]1 (stereo unspecified),12,-112,x,2.1*,0.88,x,67
CN(C)CCNC(=S)Nc1ccc(-c2nc3ccccc3[nH]2)cc1,-12,4,1,0.96,1.1,-4,x
C#CC(CC)(CC)NC(=O)Nc1ccccc1C(=O)OC,12,39*,1.1,0.61,0.88,-6,-4
COc1ccc(C(C(=O)NC2CCCC2)N(C(=O)c2snc(-c3ccc(F)cc3)c2N)c2ccc(F)cc2)cc1 (stereo unspecified),8,-6,0.9,1.1,0.92,5,x
C=CCNC(=O)C(=O)N/N=C/c1ccco1,0,-6,0.9,1.1,1,12,x
O=C(NCc1ccccn1)C(=O)Nc1nc(-c2ccccc2)cs1,-5,-116,x,2.2*,1,x,-60
CC(=O)NC(=S)NNC(=O)C(c1ccccc1)c1ccccc1,-5,-103,2*,2*,1.1,-99,7
COc1cccc(/C=N/NC(=O)CNC(=O)COc2ccccc2)c1O,-2,-52,x,1.5,1,x,x
Cc1[nH]n(-c2nc(-c3ccccc3)cc(=O)[nH]2)c(=O)c1CCO,12,62*,0.6,0.38,0.88,35,47
CS(=O)(=O)N1CCN(C(=O)c2cc(-c3ccncc3)nc3ccc(Cl)cc23)CC1,1,-145,1,2.5*,0.99,-2,8
N#C/C(=C\c1ccc(O)c(O)c1)C(=O)Nc1ccccc1,25,52*,x,0.48,0.75,x,3
CCC1(CC)NC(=O)N(CC(=O)Nc2cccc3ccccc23)C1=O,4,-5,x,1.1,0.96,x,x
COc1cccc(/C=N/NC(=O)N/N=C/c2cccc(OC)c2O)c1O,19,-151,x,2.5*,0.81,x,4
COc1ccc2[nH]c3c(c2c1)CCN1C(=O)C(CC(=O)NCc2cccc(C(F)(F)F)c2)C[C@H](C(=O)N(C(C)C)C(C)C)[C@@]31C (stereo partly specified),-20,x,x,x,1.2,x,x
Cc1ccc(C2c3c(-c4ccccc4O)n[nH]c3C(=O)N2Cc2ccncc2)cc1 (stereo unspecified),-12,-131,0.9,2.3*,1.1,14,-23

# Screening results from PubChem BioAssay.
